Screening data as filed in PubChem BioAssay.
Hits are enriched below; roughly 3.4% of the tested compounds scored in any of these assays.
Wee1 stabilizer: human Wee1 degradation inhibition, primary screen | P30291 | HeLa Luc-Wee1K328M stability, luciferase luminescence; 100% = proteasome inhibitor MG132 effect | reporter increase, % at 5 µM | 220,000 tested, 1.2% active | AID 1321;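 active means activation above the mean of all tested compounds plus 3 SD, set per screening run, cut at about 8.8% in these data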;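 further: cells exposed to compound for 20 h before luminescence read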
PHOSPHO1 inh: inhibitors of human PHOSPHO1 phosphatase. recombinant PHOSPHO1, absorbance phosphatase assay. AID 1565. 290,000 tested, 1.1% active. Q8TCT1. inhibition, % at 13.3 µM; in the data active means inhibition above about 60%
Target sequence (Q8TCT1 whole entry, looked up): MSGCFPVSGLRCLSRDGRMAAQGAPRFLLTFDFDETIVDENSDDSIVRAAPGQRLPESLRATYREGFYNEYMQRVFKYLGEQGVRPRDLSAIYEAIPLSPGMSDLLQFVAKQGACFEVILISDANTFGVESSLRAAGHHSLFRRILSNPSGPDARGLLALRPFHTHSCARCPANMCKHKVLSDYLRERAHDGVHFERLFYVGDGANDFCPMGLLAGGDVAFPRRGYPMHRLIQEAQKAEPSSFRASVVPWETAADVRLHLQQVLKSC
Efa HMGR inh: inhibitors of class II HMG-CoA reductase from Enterococcus faecalis; purified E. faecalis HMGR, NADPH absorbance 340 nm kinetic; inhibition, % at 10 µM; 190,000 tested, 0.41% active; AID 1066;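 active means inhibition above a set limit, the median over all tested compounds plus 3 SD, cut at about 9.5% in these data; inconclusive means no clear call, values can overlap the other calls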;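 further: enzyme runs in reverse so mevalonate oxidation gives rising NADPH absorbance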
Runt-CBFb FRET: Runt domain-CBFb interaction inhibition; AID 1496; 220,000 tested, 0.46% active; inhibition, % at 20 µM; Cerulean-Runt/Venus-CBFb FRET ratio 530/480, 1 h;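 active means inhibition over about 50% at 20 µM in the single-dose screen, limit read from the data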
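Buffer or medium: Tris pH 7.5 buffer with BSA. Assay system: Cerulean-labeled Runt domain protein. Amount: each fluorescent fusion protein 100 nM. Read-out basis: loss of energy transfer signal. Incubation: 1 h compound exposure, room temperature. Probe or stimulus: Venus-CBFb binding partner, 100 nM. Detection: FRET, excitation 422 nm, emission at 530 and 480 nm.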
Runt-SMMHC FRET: Runt domain-CBFb-SMMHC interaction inhibition; Q01196+Q13951; Cerulean-Runt/Venus-CBFb-SMMHC FRET ratio 530/480, 1 h; inhibition, % at 20 µM; 220,000 tested, 0.74% active; AID 1434;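 active means mean inhibition across duplicate retests at 20 µM reaching about 50%, limit read from the data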;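 further: inhibitors lower the FRET ratio by blocking Runt binding to CBFb-SMMHC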
RanGTP-Impb inh: inhibitors of RanGTP-importin-beta interaction, primary screen, biochemical, FRET, CFP-Ran, YFP-importin-beta, homogeneous; cell-free CFP-Ran/YFP-importin-beta FRET ratio; inhibition, % (concentration not given with the values); 300,000 tested, 1.1% active;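 active means more than half of the replicate wells show a fall in the fluorescence ratio signal beyond about 16%, limit read from the data, passing the limit was not always enough; inconclusive means exactly half of the replicate wells pass the set limit; inactive means fewer than half of replicates pass the limit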
Hits are given with their value; 0 = inactive; ? = inconclusive; - = no result given.

SMILES	Wee1 stabilizer	PHOSPHO1 inh	Efa HMGR inh	Runt-CBFb FRET	Runt-SMMHC FRET	RanGTP-Impb inh
CC(OC(=O)Cn1cnc2c1c(=O)n(C)c(=O)n2C)C(=O)Nc1ccc(Cl)cc1 (stereo unspecified)	-	-	-	-	-	0
Cc1cc(NC(=O)c2ccc(F)cc2)no1	-	0	-	-	-	0
O=C(Nc1ccc2c(c1)OCCO2)c1ccc(Br)o1	9.4	0	0	0	0	0
Cc1ccccc1CN(C)CC(=O)Nc1cccc(S(=O)(=O)N(C)c2ccccc2)c1	0	61.5	0	0	0	0
O=C1CCCCC1C(Nc1ccc(Br)cc1)c1ccccc1 (stereo unspecified)	0	0	0	0	0	0
CCOc1cc(N2CCOCC2)c(OCC)cc1NC(=O)[C@H](C)N1C(=O)C2CC=CCC2C1=O (stereo partly specified)	0	63	0	0	0	0
COc1ccc(/C=C2\CCCc3c2nc2ccccc2c3C(=O)O)cc1OC	0	0	-	0	81.0	37.3
Cc1cc(=O)oc2cc(OC(=O)c3cncc(Br)c3)ccc12	0	0	0	0	59.2	0
COc1ccc(Cc2nnc(SCC(=O)Nc3ccccc3)[nH]c2=O)cc1	-	-	-	-	-	0
O=C(N/N=C/c1c(Cl)cccc1Cl)c1n[nH]c2c1CCCC2	10.0	0	0	0	0	0
CN=Cc1nc(-c2ccccc2)oc1O	0	0	0	0	0	0
O=C(/C=C/c1ccccc1)NC(=S)NNC(=O)c1cccnc1	0	0	0	0	0	0
COc1ccccc1NC(=S)NNC(=O)c1ccc(O)cc1	0	71	0	0	0	0
N#CC1=C(N)Oc2c(ccc3ccccc23)C1c1cccs1 (stereo unspecified)	0	93	0	0	0	0
Cc1oc2c(C)c3oc(=O)c(CCC(=O)O)c(C)c3cc2c1-c1ccccc1	-	0	-	-	-	0
COc1cccc(N2CCN(C(C)C(=O)NC34CC5CC(CC(C5)C3)C4)CC2)c1 (stereo unspecified)	-	0	-	-	-	0
COc1cc([N+](=O)[O-])c2ncsc2c1	0	0	0	0	0	0
CCOC(=O)N1CCN(C(=O)c2c[nH]c3ccc(S(=O)(=O)N(C)c4cccc(C)c4)cc3c2=O)CC1	-	0	-	-	-	0
CNC(=O)c1c(N)sc2c1CCCCC2	0	71	0	0	0	0
C/C(=N\Nc1ccc(Cl)c(C(=O)O)c1)c1ccc[nH]1	0	0	-	0	0	0
COc1ccccc1N1CCN(c2cc(=O)n(Cc3ccc(F)cc3)c(=O)[nH]2)CC1	0	0	0	0	0	?
COc1ccc(-c2[nH]ncc2CN2CCN(c3ccccn3)CC2)c(OC)c1	0	60.1	0	0	0	0
COCCNC(=O)c1ccc(Cn2c(=S)[nH]c3cc4c(cc3c2=O)OCO4)cc1	0	98	0	0	0	0
Cc1cc(C(=O)NNS(=O)(=O)c2cccc(Cl)c2)nn1C(C)(C)C	0	0	-	0	0	0
O=C(O)c1ccccc1C(=O)Nc1ccccc1	0	0	0	0	0	0
SMILES	Wee1 stabilizer	PHOSPHO1 inh	Efa HMGR inh	Runt-CBFb FRET	Runt-SMMHC FRET	RanGTP-Impb inh
C=CCn1c(N)c(C(=O)Nc2cccc(C)c2)c2nc3ccccc3nc21	0	0	0	0	0	22.4
COc1ccc(-c2cc(C(F)F)n3ncc(C(=O)NCCCN4CCCC4=O)c3n2)cc1	0	0	0	0	0	0
O=C(OCc1csc(-c2ccccc2)n1)c1cccs1	0	63	0	0	0	0
O=C(Oc1ccccc1O)c1cccc2ccccc12	0	0	18	0	0	0
CNC(=O)c1oc(-c2ccc(Cl)cc2)nc1C	0	0	0	0	0	0
Cc1cc(=O)[nH]c(Nc2cccc(C(F)(F)F)c2)n1	0	0	0	0	0	0
CC1CCN(c2nc3ccccc3nc2C(C#N)C(=O)NC2CCCCC2)CC1 (stereo unspecified)	-	0	-	0	0	50
COc1ccc(N=Nc2nc3ccc(Br)cc3n2C)cc1	9.9	0	0	0	0	0
Nc1c(C(=O)NCC2CCCO2)c2nc3ccccc3nc2n1-c1ccccc1 (stereo unspecified)	0	0	0	83	0	78
Cc1ccc(C(=O)CNc2cccc([N+](=O)[O-])c2)cc1	0	0	0	0	0	0
CCc1cc(-c2n[nH]c(=S)n2-c2ccccc2C)cs1	0	85.7	0	0	0	0
N#Cc1c(C(F)(F)F)cc(-c2ccco2)nc1SCc1ccncc1	0	82.0	0	0	0	0
CCc1ccc(N2C(=O)CC(N3CCN(Cc4ccc5c(c4)OCO5)CC3)C2=O)cc1 (stereo unspecified)	0	0	0	0	0	0
CCOc1ccc(NC(=O)CCC(=O)Nc2cc(OC)c(NC(=O)c3ccco3)cc2OC)cc1	-	0	-	-	-	0
COc1ccc(N2CCN(c3oc(COc4ccccc4Cl)nc3C#N)CC2)cc1	9.6	0	0	0	0	0
O=C1CCCCC1C(Nc1ccc(Cl)cc1)c1ccccc1 (stereo unspecified)	9.5	0	0	0	0	0
CC(NC(=S)Nc1ccccc1Cl)C(c1ccccc1)N1CCOCC1 (stereo unspecified)	9.2	0	0	0	0	0
CCCCN(C(=O)c1ccc(S(=O)(=O)N2CCCC2)cc1)C1CCS(=O)(=O)C1 (stereo unspecified)	-	-	-	-	-	0
N#C/C(=C\c1c[nH]c2ccccc12)C(=O)Nc1ncc(Cc2ccc(Cl)cc2Cl)s1	0	0	0	0	0	46
O=C(N=C1N=C2C=CC(Br)=CN2Cc2ccccc21)c1ccc([N+](=O)[O-])cc1[N+](=O)[O-]	10.5	0	-	0	0	0
Cc1ccccc1N1C(=O)CC(Sc2nnc(-c3ccccc3)o2)C1=O (stereo unspecified)	0	81.2	0	0	0	0
Cc1cc(NC(=O)CCN2CCC(C(N)=O)CC2)ccc1Br	0	0	0	0	0	59
Cc1ccsc1C1NC(=O)c2c(sc3c2CCN(C)C3)N1 (stereo unspecified)	0	0	0	106.4	72.7	132.2
FC(F)(F)c1cccc(-c2nc3nc(Cl)c(Cl)nc3[nH]2)c1	0	0	-	0	0	43.3
CC(C)(C)NC(=O)C(c1ccc(F)cc1)N(CC1CCCO1)C(=O)CCC(=O)Nc1ccccn1 (stereo unspecified)	-	0	-	-	-	?
SMILES	Wee1 stabilizer	PHOSPHO1 inh	Efa HMGR inh	Runt-CBFb FRET	Runt-SMMHC FRET	RanGTP-Impb inh
Cc1oc(-c2ccc(-c3ccccc3)cc2)nc1CN(CCO)C(C)C	-	0	-	-	-	0
O=C1CCC(C(=O)Nc2cc(C(F)(F)F)ccc2-n2cncn2)=NN1	-	0	-	-	-	0
CCn1c(SCc2cccc(F)c2)nnc1-c1ccncc1	-	0	-	-	-	0
CCOc1ccc(OCCCC(=O)N(C)CC(=O)Nc2ccc(N3CCOCC3)cc2)cc1	-	-	-	-	-	0
O=C(NC(=S)Nc1ccc2[nH]c(=O)[nH]c2c1)c1cccc(F)c1	-	0	-	-	-	0
CCOC(=O)c1c(C)[nH]c(C)c1S(=O)(=O)NC(CC)CN1CCOCC1 (stereo unspecified)	-	64.9	-	-	-	0
COc1ccc(-n2c(SCC(=O)N3CCc4ccccc43)nnc2-c2c[nH]c3ccccc23)cc1	0	0	0	0	0	0
Cc1ccc(O)c(CP(=O)(c2ccccc2)c2ccccc2)c1	9.4	0	0	0	0	0
Cc1ccc(/C=N/Nc2ccnc3cc(Cl)ccc23)c(C)c1	0	0	0	0	0	0
